≈ marks a conversion by molar mass, not a printed value. Calls of active or inactive are those of the source. The calls are words filed in the database; no cut-off is given here.

Data set [1] concerns Mycobacterium avium. In words: Antimicrobial activity against macrolide-resistant Mycobacterium avium radiometric broth […] method. The data set is classed as functional. Put shortly: (§1)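 MAC clinical blood isolates from AIDS patients; 5–10 colonies from 7H11 agar into 7H9 broth, inoculum ~5 × 10^4 CFU/ml by McFarland no. 1. Radiometric (BACTEC) broth […], T100 analysis. Controls: undiluted drug-free, 1:100 and 1:1,000 diluted inoculum, boiled-bacteria vial. Observation ~7 days. MIC range, MIC50 and MIC90 reported (susceptible n = 24; resistant n = 6).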

Data set [2] relates to Mycobacterium avium. In words: Antimicrobial activity against macrolide-susceptible Mycobacterium avium by radiometric broth […] method. The format is functional. In outline: as §1
For data set [3], the system named is Mycobacterium avium complex sp. In words: Antimicrobial activity against clarithromycin resistant-Mycobacterium avium complex 101 infected C57BL/6 beige mouse liver assessed as bacterial load at 100 mg/kg once daily 6 days a week for 4 weeks. The format is functional. Put shortly: (§2)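 Female beige mice (~20 g) infected intravenously with ~3 × 107 clarithromycin-resistant MAC 101 (from spleen of clarithromycin-treated MAC 101-infected mouse). Treatment started 1 week post-infection, once daily, 6 days/week, 4 weeks. Baseline mice harvested at 1 week; diluent-treated controls in parallel. Liver and spleen homogenized, diluted, plated on 7H10 agar, CFU counted after 10 days at 37°C. Mean CFU/g ± SEM.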

Data set [4] shares this test system. Nature of the data set: Antimicrobial activity against clarithromycin resistant-Mycobacterium avium complex 101 infected C57BL/6 beige mouse liver assessed as bacterial load at 40 mg/kg once daily 6 days a week for 4 weeks. The format is functional. In outline: as §2
Data set [5] shares this test system. Nature of the data set: Antimicrobial activity against Mycobacterium avium complex 101 infected C57BL/6 beige mouse spleen assessed as bacterial load at 100 mg/kg once daily 6 days a week for 4 weeks. The data set is classed as functional. Put shortly: (§3)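 Female C57BL/6 beige mice, about 20 g, infected intravenously with about 3 × 10^7 MAC 101. Baseline mice harvested at 1 week, when treatment started: once daily, 6 days/week, for 4 weeks, alongside diluent-treated controls. Liver and spleen homogenized, diluted and plated on 7H10 agar, with CFU counted after 10 days at 37°C and expressed per gram. Student's t test.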

Data set [6] shares this test system. Nature of the data set: Antimicrobial activity against Mycobacterium avium complex 101 infected C57BL/6 beige mouse liver assessed as bacterial load at 100 mg/kg once daily 6 days a week for 4 weeks. The format is functional. Put shortly: as §3
Data set [7] has the same test system. Nature of the data set: Antimicrobial activity against Mycobacterium avium complex 101 infected C57BL/6 beige mouse spleen assessed as bacterial load after 12 weeks. The data set is classed as functional.
A short description of data set [8]: Cmax in mouse serum at 15 mg/kg, po. The data set is classed as ADME, organism-based. More on the design: dose 15 mg/kg, route oral.
Data set [9] is described as follows: Tmax in mouse serum at 15 mg/kg, po. The data set is classed as ADME, organism-based. More on the design: dose 15 mg/kg, route oral.
Data set [10] relates to Mycobacterium avium complex sp. In words: Antimicrobial activity against clarithromycin resistant-Mycobacterium avium complex 101 infected C57BL/6 beige mouse spleen assessed as bacterial load at 100 mg/kg once daily 6 days a week for 4 weeks. The format is functional. Put shortly:
as §2

Data set [11] shares this test system. In words: Antimicrobial activity against Mycobacterium avium complex 101 infected C57BL/6 beige mouse spleen assessed as bacterial load after 8 weeks. The format is functional.
For data set [12] the test system is unchanged. Nature of the data set: Antimicrobial activity against clarithromycin resistant-Mycobacterium avium complex 101 infected C57BL/6 beige mouse spleen assessed as bacterial load at 40 mg/kg once daily 6 days a week for 4 weeks. The data set is classed as functional. In outline:
as §2

The nature of data set [13]: Half life in mouse serum at 15 mg/kg, po. The data set is classed as ADME, organism-based. More on the design: dose 15 mg/kg, route oral.
For data set [14], the system named is Mycobacterium avium complex sp. In words: Antibacterial activity against Mycobacterium avium complex 101 in U937 cells at 0.5 ug/ml after 4 days. The conditions noted are these: U-937.
Data set [15] shares this test system. In words: Antimicrobial activity against Mycobacterium avium complex 101 infected C57BL/6 beige mouse spleen assessed as bacterial load at 40 mg/kg once daily 6 days a week for 4 weeks. The data set is classed as functional. Put shortly: as §3
Data set [16] has the same test system. In words: Antimicrobial activity against Mycobacterium avium complex 101 infected C57BL/6 beige mouse liver assessed as bacterial load at 40 mg/kg once daily 6 days a week for 4 weeks. The data set is classed as functional. In outline:
as §3

As for `CC[C@H]1OC(=O)[C@H](C)[C@@H](O[C@H]2C[C@@](C)(OC)[C@@H](O)[C@H](C)O2)[C@H](C)[C@@H](O[C@@H]2O[C@H](C)C[C@H](N(C)C)[C@H]2O)[C@](C)(O)C[C@@H](C)CN(C)[C@H](C)[C@@H](O)[C@]1(C)O` [AZITHROMYCIN], the MIC against Mycobacterium avium [1] is over 512 µg/mL. In the data set with Mycobacterium avium [2], this compound had an MIC50 of 16 µg/mL (≈ 21.4 µM) and an MIC90 of 16 µg/mL (≈ 21.4 µM).
On to `CC[C@H]1OC(=O)[C@H](C)C(=O)[C@H](C)[C@@H](O[C@@H]2O[C@H](C)C[C@H](N(C)C)[C@H]2O)[C@@]2(C)C[C@@H](C)/C(=N\C(C)=O)[C@H](C)[C@@H](OC/C(=N\OCc3ccc(-n4cccn4)nc3)CO2)[C@]1(C)O` [MODITHROMYCIN], for which the CFU in data set [3] is 1.7 10^8/g; in data set [4] it was 2.5 10^8/g; in data set [5], 1.2 10^7/g; in data set [6] it was 7.1 10^6/g; in data set [7] it was 2.5 10^5/g; in [10] it was 5.7 10^8/g. Besides, the figures for the CFU in [11] and in data set [12] were 2.3 10^5/g and 2.7 10^8/g, respectively. The same compound returned an MIC in the data set on Mycobacterium avium [1] of 32 µg/mL (≈ 38 µM). Further, in the data set on Mycobacterium avium [2], the MIC50 was determined as 4 µg/mL (≈ 4.76 µM). In the data set with Mycobacterium avium [2], this compound registered an MIC90 of 8 µg/mL (≈ 9.51 µM). Also, the Cmax in [8] came out at 2500 ng/mL. Also, the time of peak concentration (Tmax) in data set [9] stood at 1.5 h. The half-life in data set [13] was 3.3 h. Moreover, the outcome in data set [14] was Active.
In the case of `CC[C@H]1OC(=O)[C@H](C)C(=O)[C@H](C)[C@@H](O[C@@H]2O[C@H](C)C[C@H](N(C)C)[C@H]2O)[C@](C)(OC)C[C@@H](C)C(=O)[C@H](C)[C@H]2N(CCCCn3cnc(-c4cccnc4)c3)C(=O)O[C@]12C` [TELITHROMYCIN], in the data set with Mycobacterium avium [2], the MIC50 was found to be 32 µg/mL (≈ 39.4 µM) and the MIC90 is over 64 µg/mL. The Cmax in [8] stood at 5500 ng/mL. Moreover, the time to peak (Tmax) in data set [9] was determined as 1 h. In addition, the half-life in data set [13] is 1.5 h.
As to `CC[C@H]1OC(=O)[C@H](C)[C@@H](O[C@H]2C[C@@](C)(OC)[C@@H](O)[C@H](C)O2)[C@H](C)[C@@H](O[C@@H]2O[C@H](C)C[C@H](N(C)C)[C@H]2O)[C@](C)(OC)C[C@@H](C)C(=O)[C@H](C)[C@@H](O)[C@]1(C)O` [CLARITHROMYCIN], the CFU in data set [3] is recorded as 2.8 10^8/g; in data set [5] it was 6.6 10^7/g; in data set [6], 2.8 10^7/g; in data set [10], 8 10^8/g. This compound yielded a minimum inhibitory concentration (MIC) against Mycobacterium avium [1] of over 64 µg/mL. In the data set on Mycobacterium avium [2], this compound had an MIC50 of 2 µg/mL (≈ 2.67 µM). For the same compound, the MIC90 against Mycobacterium avium [2] stood at 4 µg/mL (≈ 5.35 µM).
On to `O[C@@H](c1cc(C(F)(F)F)nc2c(C(F)(F)F)cccc12)[C@H]1CCCCN1` [MEFLOQUINE], for which the CFU was 2.9 10^7/g in data set [4], 4.8 10^7/g in data set [15], 1.8 10^7/g in data set [16] and 4.6 10^7/g in [12].
